Test results as given in ChEMBL document CHEMBL1151705, “Novel azalides derived from 16-membered macrolides. Part II: Isolation of the linear 9-formylcarboxylic acid and its sequential macrocyclization with an amino alcohol or an azidoamine” (2008).
In brackets after ≈: the same amount, converted by molar mass.

Tests used:
Type in all cases: functional
Haemophilus influenzae [1] = assay: Antimicrobial activity against drug-susceptible Haemophilus influenzae 1 after 20 hrs by agar dilution method; details: Haemophilus influenzae, 20 h; read-out: MIC
Procedure, shortened: (§1)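 Streptococci, H. influenzae and M. catarrhalis were precultured on blood agar plates. Suspensions of about 10⁶ CFU/ml were inoculated onto sensitivity disk agar supplemented with 5% horse blood and incubated at 37 °C for 20 h. MIC was read as the lowest drug concentration with no visible growth.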

Haemophilus influenzae [2] = assay: Antimicrobial activity against drug-susceptible Haemophilus influenzae 2 after 20 hrs by agar dilution method; details: Haemophilus influenzae, 20 h; read-out: MIC; procedure, shortened: as §1
Streptococcus pyogenes [3] = assay: Antimicrobial activity against Streptococcus pyogenes 3 expressing mefA after 20 hrs by agar dilution method; details: Streptococcus pyogenes, 20 h; read-out: MIC; procedure, shortened: as §1
Staphylococcus aureus [4] = assay: Antimicrobial activity against Staphylococcus aureus 4 constitutively expressing ermA after 20 hrs by agar dilution method
Procedure, shortened: (§2)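 Agar dilution MIC. S. aureus seed culture was grown in sensitivity test broth. Cell suspension (about 10⁶ CFU/ml) was inoculated onto sensitivity disk agar with 5% horse blood and incubated at 37 °C for 20 h. MIC was the lowest drug concentration that prevented visible growth.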

Streptococcus pneumoniae [5] = assay: Antimicrobial activity against Streptococcus pneumoniae 7 expressing inducible ermB after 20 hrs by agar dilution method; details: Streptococcus pneumoniae, 20 h; read-out: MIC; procedure, shortened: as §1
Streptococcus pneumoniae [6] = assay: Antimicrobial activity against Streptococcus pneumoniae 10 expressing mefA after 20 hrs by agar dilution method; details: Streptococcus pneumoniae, 20 h; read-out: MIC; procedure, shortened: as §1
Staphylococcus aureus [7] = assay: Antimicrobial activity against Staphylococcus aureus 6 expressing inducible ermB after 20 hrs by agar dilution method; procedure, shortened: as §2
Haemophilus influenzae [8] = assay: Antimicrobial activity against drug-susceptible Haemophilus influenzae 4 after 20 hrs by agar dilution method; details: Haemophilus influenzae, 20 h; read-out: MIC; procedure, shortened: as §1
Streptococcus pneumoniae [9] = assay: Antimicrobial activity against Streptococcus pneumoniae 5 constitutively expressing ermB/mefA after 20 hrs by agar dilution method; details: Streptococcus pneumoniae, 20 h; read-out: MIC; procedure, shortened: as §1
Moraxella catarrhalis [10] = assay: Antimicrobial activity against drug-susceptible Moraxella catarrhalis 1 after 20 hrs by agar dilution method; details: Moraxella catarrhalis, 20 h; read-out: MIC; procedure, shortened: as §1
Streptococcus pneumoniae [11] = assay: Antimicrobial activity against drug-susceptible Streptococcus pneumoniae DP1 Type1 after 20 hrs by agar dilution method; details: Streptococcus pneumoniae, 20 h; read-out: MIC; procedure, shortened: as §1
Staphylococcus aureus [12] = assay: Antimicrobial activity against drug-susceptible Staphylococcus aureus 3 after 20 hrs by agar dilution method; details: Staphylococcus aureus, 20 h; read-out: MIC; procedure, shortened: as §2
Streptococcus pneumoniae [13] = assay: Antimicrobial activity against Streptococcus pneumoniae 6 constitutively expressing ermB after 20 hrs by agar dilution method; details: Streptococcus pneumoniae, 20 h; read-out: MIC; procedure, shortened: as §1
Streptococcus pneumoniae [14] = assay: Antimicrobial activity against drug-susceptible Streptococcus pneumoniae 3 after 20 hrs by agar dilution method; details: Streptococcus pneumoniae, 20 h; read-out: MIC; procedure, shortened: as §1
Streptococcus pyogenes [15] = assay: Antimicrobial activity against drug-susceptible Streptococcus pyogenes 1 after 20 hrs by agar dilution method; details: Streptococcus pyogenes, 20 h; read-out: MIC; procedure, shortened: as §1
Streptococcus pyogenes [16] = assay: Antimicrobial activity against Streptococcus pyogenes 2 constitutively expressing ermB after 20 hrs by agar dilution method; procedure, shortened: as §1
Streptococcus pneumoniae [17] = assay: Antimicrobial activity against Streptococcus pneumoniae 4 constitutively expressing ermB after 20 hrs by agar dilution method; details: Streptococcus pneumoniae, 20 h; read-out: MIC; procedure, shortened: as §1
Streptococcus pneumoniae [18] = assay: Antimicrobial activity against Streptococcus pneumoniae 8 expressing inducible ermB after 20 hrs by agar dilution method; details: Streptococcus pneumoniae, 20 h; read-out: MIC; procedure, shortened: as §1
Haemophilus influenzae [19] = assay: Antimicrobial activity against drug-susceptible Haemophilus influenzae 3 after 20 hrs by agar dilution method; details: Haemophilus influenzae, 20 h; read-out: MIC; procedure, shortened: as §1
Streptococcus pneumoniae [20] = assay: Antimicrobial activity against Streptococcus pneumoniae 9 expressing mefA after 20 hrs by agar dilution method; details: Streptococcus pneumoniae, 20 h; read-out: MIC; procedure, shortened: as §1
Moraxella catarrhalis [21] = assay: Antimicrobial activity against drug-susceptible Moraxella catarrhalis 2 after 20 hrs by agar dilution method; details: Moraxella catarrhalis, 20 h; read-out: MIC; procedure, shortened: as §1
Staphylococcus aureus [22] = assay: Antimicrobial activity against drug-susceptible Staphylococcus aureus 209P JC-1 after 20 hrs by agar dilution method; details: Staphylococcus aureus, 209P, 20 h; read-out: MIC; procedure, shortened: as §2
Staphylococcus aureus [23] = assay: Antimicrobial activity against drug-susceptible Staphylococcus aureus 2 after 20 hrs by agar dilution method; details: Staphylococcus aureus, 20 h; read-out: MIC; procedure, shortened: as §2
Streptococcus pneumoniae [24] = assay: Antimicrobial activity against drug-susceptible Streptococcus pneumoniae 2 after 20 hrs by agar dilution method; details: Streptococcus pneumoniae, 20 h; read-out: MIC; procedure, shortened: as §1
Staphylococcus aureus [25] = assay: Antimicrobial activity against Staphylococcus aureus 5 expressing inducible ermB after 20 hrs by agar dilution method; details: Staphylococcus aureus, 20 h; read-out: MIC; procedure, shortened: as §2

| Compound | MIC (Haemophilus influenzae [1]) [µg/mL] | MIC (Haemophilus influenzae [2]) [µg/mL] | MIC (Streptococcus pyogenes [3]) [µg/mL] | MIC (Staphylococcus aureus [4]) [µg/mL] | MIC (Streptococcus pneumoniae [5]) [µg/mL] | MIC (Streptococcus pneumoniae [6]) [µg/mL] | MIC (Staphylococcus aureus [7]) [µg/mL] | MIC (Haemophilus influenzae [8]) [µg/mL] | MIC (Streptococcus pneumoniae [9]) [µg/mL] | MIC (Moraxella catarrhalis [10]) [µg/mL] | MIC (Streptococcus pneumoniae [11]) [µg/mL] | MIC (Staphylococcus aureus [12]) [µg/mL] | MIC (Streptococcus pneumoniae [13]) [µg/mL] | MIC (Streptococcus pneumoniae [14]) [µg/mL] | MIC (Streptococcus pyogenes [15]) [µg/mL] | MIC (Streptococcus pyogenes [16]) [µg/mL] | MIC (Streptococcus pneumoniae [17]) [µg/mL] | MIC (Streptococcus pneumoniae [18]) [µg/mL] | MIC (Haemophilus influenzae [19]) [µg/mL] | MIC (Streptococcus pneumoniae [20]) [µg/mL] | other results |
| --- | --- | --- | --- | --- | --- | --- | --- | --- | --- | --- | --- | --- | --- | --- | --- | --- | --- | --- | --- | --- | --- |
| CCOC(=O)[C@H]1[C@H](C)O[C@@H](O[C@H]2[C@H](N(C)C)[C@@H](O)[C@H](O[C@H]3[C@@H](CC=O)C[C@@H](C)[C@@H](O)CN(C)CC(/C=C/Cc4cccc5cccnc45)CCOC(=O)C[C@@H](OC(=O)CC)[C@@H]3OC)O[C@@H]2C)C[C@]1(C)O (stereo not given in full) | 32 (≈ 32.4 µM) | 2 (≈ 2.03 µM) | 0.25 (≈ 0.253 µM) | > 128 | 8 (≈ 8.11 µM) | 0.03 (≈ 0.0304 µM) | 0.5 (≈ 0.507 µM) | 8 (≈ 8.11 µM) | 128 (≈ 130 µM) | 1 (≈ 1.01 µM) | 0.015 (≈ 0.0152 µM) | 0.25 (≈ 0.253 µM) | 128 (≈ 130 µM) | 0.015 (≈ 0.0152 µM) | 0.06 (≈ 0.0608 µM) | > 128 | 128 (≈ 130 µM) | 8 (≈ 8.11 µM) | 8 (≈ 8.11 µM) | 0.03 (≈ 0.0304 µM) | MIC (Moraxella catarrhalis [21]): 2 µg/mL (≈ 2.03 µM); MIC (Staphylococcus aureus [22]): 0.25 µg/mL (≈ 0.253 µM); MIC (Staphylococcus aureus [23]): 0.5 µg/mL (≈ 0.507 µM); MIC (Streptococcus pneumoniae [24]): 0.015 µg/mL (≈ 0.0152 µM); MIC (Staphylococcus aureus [25]): 0.25 µg/mL (≈ 0.253 µM) |
| CCOC(=O)[C@H]1[C@H](C)O[C@@H](O[C@H]2[C@H](N(C)C)[C@@H](O)[C@H](O[C@H]3[C@@H](CC=O)C[C@@H](C)[C@@H](O)CN(C)CCC[C@H](C/C=C/c4ccc5ncccc5c4)OC(=O)C[C@@H](OC(=O)CC)[C@@H]3OC)O[C@@H]2C)C[C@@]1(C)O | 32 (≈ 32.4 µM) | 4 (≈ 4.06 µM) | 0.25 (≈ 0.253 µM) | > 128 | 8 (≈ 8.11 µM) | 0.03 (≈ 0.0304 µM) | 0.25 (≈ 0.253 µM) | 8 (≈ 8.11 µM) | > 128 | 1 (≈ 1.01 µM) | 0.015 (≈ 0.0152 µM) | 0.25 (≈ 0.253 µM) | > 128 | 0.015 (≈ 0.0152 µM) | 0.06 (≈ 0.0608 µM) | > 128 | > 128 | 8 (≈ 8.11 µM) | 8 (≈ 8.11 µM) | 0.03 (≈ 0.0304 µM) | MIC (Moraxella catarrhalis [21]): 1 µg/mL (≈ 1.01 µM); MIC (Staphylococcus aureus [22]): 0.25 µg/mL (≈ 0.253 µM); MIC (Staphylococcus aureus [23]): 0.5 µg/mL (≈ 0.507 µM); MIC (Streptococcus pneumoniae [24]): 0.03 µg/mL (≈ 0.0304 µM); MIC (Staphylococcus aureus [25]): 0.25 µg/mL (≈ 0.253 µM) |
| CCOC(=O)[C@H]1[C@H](C)O[C@@H](O[C@H]2[C@H](N(C)C)[C@@H](O)[C@H](O[C@H]3[C@@H](CC=O)C[C@@H](C)[C@@H](O)CN(C)CC(/C=C/Cc4cncc5ccccc45)CCOC(=O)C[C@@H](OC(=O)CC)[C@@H]3OC)O[C@@H]2C)C[C@@]1(C)O (stereo not given in full) | 32 (≈ 32.4 µM) | 2 (≈ 2.03 µM) | 0.25 (≈ 0.253 µM) | > 128 | 8 (≈ 8.11 µM) | 0.03 (≈ 0.0304 µM) | 0.25 (≈ 0.253 µM) | 8 (≈ 8.11 µM) | 128 (≈ 130 µM) | 1 (≈ 1.01 µM) | 0.015 (≈ 0.0152 µM) | 0.13 (≈ 0.132 µM) | 128 (≈ 130 µM) | 0.015 (≈ 0.0152 µM) | 0.03 (≈ 0.0304 µM) | > 128 | 128 (≈ 130 µM) | 8 (≈ 8.11 µM) | 8 (≈ 8.11 µM) | 0.015 (≈ 0.0152 µM) | MIC (Moraxella catarrhalis [21]): 1 µg/mL (≈ 1.01 µM); MIC (Staphylococcus aureus [22]): 0.25 µg/mL (≈ 0.253 µM); MIC (Staphylococcus aureus [23]): 0.5 µg/mL (≈ 0.507 µM); MIC (Streptococcus pneumoniae [24]): 0.03 µg/mL (≈ 0.0304 µM); MIC (Staphylococcus aureus [25]): 0.13 µg/mL (≈ 0.132 µM) |
